Screening results (PubChem)
Rows were chosen to be rich in hits. Some 3.9% of all compounds tested hit in one or more screens of this group.
UPR XBP1 act – activators of adaptive arm of unfolded protein response (XBP1); activation, % at 20 µM; 330,000 compounds, 0.33% hits; CHO-XBP1 luciferase reporter, IRE1-XBP1 UPR activation, luminescence; percent of tunicamycin response, DMSO as zero; AID 463104;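 active = versus positive control, 20 µM dose yields 30% or more activation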
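Material: IRE1-XBP1 luciferase reporter CHO line / Quantity: one thousand reporter cells per well / Buffer or medium: F12 with 10% serum / Compound: 20 µM single concentration, DMSO 1% / Times: 6 h treatment, 37 °C / Detection: Steady-Glo luciferase glow luminescence, 10 min after reagent addition / Benchmarks: tunicamycin high, DMSO low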
Gli-Sufu block – antagonists of Gli-Sufu signaling; Sufu-KO-LIGHT fibroblasts, Gli luciferase reporter luminescence; inhibition, % at 5 µM; 340,000 compounds, 0.74% hits; AID 588413;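 active = inhibition above about 55%, limit read from the data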
CHOP inhibitor – blocks CHOP induction under ER stress; CHO-K1 CHOP-promoter luciferase, tunicamycin-induced, 15-18 h; inhibition, % at 10 µM; 220,000 compounds, 3.8% hits;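 active = compounds that reduced the stress-induced luciferase reporter signal by more than about 70% of percent inhibition, limit read from the data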
Jurkat NFkB inh – inhibitors of the PMA/ionomycin-induced NF-kB reporter in Jurkat cells | PMA/ionomycin-induced NF-kB luciferase reporter, luminescence | inhibition, % at 4 µM | 330,000 compounds, 0.53% hits; in the data active = inhibition above about 50%
697 NFkB inh – inhibitors of the PMA/ionomycin-induced NF-kB reporter in 697 B cells; 330,000 compounds, 0.33% hits; inhibition, % at 4 µM; 697 B-cell NF-kB luciferase reporter, 16 h; AID 435022; in the data active = inhibition above about 35%
UPR CHOP act – activators of apoptotic arm of unfolded protein response (CHOP); activation, % at 10 µM; AID 449763; CHO-CHOP luciferase reporter, UPR activation, luminescence; percent of tunicamycin response over DMSO baseline; 330,000 compounds, 0.34% hits;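 active = at 10 µM dose, activation of 40% or more, normalized to positive control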
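measured by = luciferase luminescence | assay system = CHO-CHOP cells, stable luciferase reporter of PERK-eIF2a-CHOP signalling | amount = 500 reporter cells seeded per well | timing = 6 h compound exposure at 37 °C after overnight seeding | controls = positive tunicamycin 10 µg/mL, negative DMSO alone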
697 NFkB conf – lowers PMA/ionomycin-induced NF-kB signal in 697 B cells; shares compounds with 697 NFkB inh; 697 B-cell NF-kB luciferase, 16 h; inhibition, % at 4 µM; 2,000 compounds, 35% hits; in the data active = inhibition mostly above about 28%, no sharp cut-off; inactive = mostly below about 22%
A number is an active result; n = inactive; x = no result shown.

SMILES | UPR XBP1 act | Gli-Sufu block | CHOP inhibitor | Jurkat NFkB inh | 697 NFkB inh | UPR CHOP act | 697 NFkB conf
CC(C)c1ccc(/C=C2\SC(=S)N(CCC(=O)N3CCCCC3CCO)C2=O)cc1 (stereo not drawn) | n | n | x | n | 70 | n | 71
FC(F)(F)c1cccc(NC(=S)N2CCCC2)c1 | n | n | x | n | n | n | x
CC(=O)c1ccc(NC(=O)c2ccc(CNc3c(N4CCCC4)c(=O)c3=O)cc2)cc1 | n | n | n | n | n | n | x
Cc1c(NC(=O)c2cc(-c3cccs3)nc3ccccc23)c(=O)n(-c2ccccc2)n1C | n | n | n | n | 39 | n | n
CCc1ccc(NC(=O)c2cnn(-c3ccccc3)c2C2CCNCC2)cc1 | n | n | n | n | n | n | x
CCOc1ccc(/C=C2\SC(=S)N(CCCC(=O)NCCCN3CCOCC3)C2=O)cc1 | n | n | x | n | 38 | n | 52
O=S(=O)(NCCc1ccccc1)c1ccc(S(=O)(=O)N2CCCCC2)cc1 | n | n | n | n | n | n | x
CCCNC(=O)[C@H](C)NC(=O)c1ccc(Br)cc1 | n | n | n | n | n | n | x
Cc1oc(-c2ccc(-c3ccccc3)cc2)nc1CN(CCO)C(C)C | n | n | x | n | n | n | n
CCOC(=O)N1CCN(c2ncnc3c2[nH]c2ccc(OC)cc23)CC1 | n | n | n | n | 36.7 | n | 37.9
Cc1c(N(C)C(=O)COc2ccc3ccccc3c2)c(=O)n(-c2ccccc2)n1C | n | n | x | n | n | n | x
COc1ccc(-c2nn(C)c(=O)c3ccccc23)cc1NS(C)(=O)=O | n | n | n | n | 38 | n | 32
Cc1ccc(NC(=O)c2ccc(CNc3c(N4CCC(C)CC4)c(=O)c3=O)cc2)cc1 | n | n | n | n | 50 | n | n
O=C(CCCl)Nc1nc2c(s1)CCc1ccccc1-2 | n | n | x | n | n | n | n
CCc1ccc2oc(-c3cccc(N)c3)nc2c1 | n | n | n | n | n | n | n
CSc1nc(N)c2ncn([C@@H]3O[C@H](COP(=O)(O)OP(=O)(O)OP(=O)(O)O)[C@H](O)C3O)c2n1 (stereo partly drawn) | x | x | n | x | x | x | x
Cc1cc(C)n2nc(SCC(=O)NC3CCCC(C)C3C)nc2n1 (stereo not drawn) | n | n | x | n | n | n | x
COc1ccccc1Cn1c(=O)c2ccccc2n2c(Sc3ncnc4sccc34)nnc12 | n | n | n | n | 35 | n | n
CC(=O)c1ccc(N2CCN(c3ccnc4cc(Cl)ccc34)CC2)cc1 | n | n | x | n | 42 | n | n
COc1ccc(/C=C2\SC(=S)N(CCC(=O)Nc3cccc(O)c3)C2=O)cc1OC | n | n | x | n | 37.1 | n | n
CCOC(=O)c1cc(CC)sc1N1C(=O)CC(Sc2ncccc2C(=O)O)C1=O (stereo not drawn) | n | n | n | n | 46 | n | n
O=C(c1ccco1)N1CCN(c2ncnc3c2[nH]c2ccccc23)CC1 | n | x | n | n | 36.3 | n | n
CCOP(=O)(Nc1cccc2oc(=O)c3ccccc3c12)OCC | x | n | x | x | x | x | x
COc1cc(C2SCC(=O)N2Cc2ccccc2)ccc1O (stereo not drawn) | n | n | x | n | n | n | x
CCc1nn2cc(-c3ccccc3)nc2s1 | n | n | n | n | n | n | x
SMILES | UPR XBP1 act | Gli-Sufu block | CHOP inhibitor | Jurkat NFkB inh | 697 NFkB inh | UPR CHOP act | 697 NFkB conf
CC(C)n1cc(/C=N/Nc2ccc(C(=O)O)cc2)c2ccccc21 | n | n | x | n | n | n | n
CCN(CC)CCNC(=O)c1ccc(NC(=O)c2ccc(S(=O)(=O)N3CCCCCC3)cc2)cc1 | n | n | x | n | n | n | x
CC(=O)c1ccc(N=Nc2ccc(C)cc2)cc1 | n | n | n | n | n | n | n
Cc1ccc(-c2nnc(-c3ccccc3Br)o2)cc1 | n | n | x | n | n | n | n
CCCC(=O)Nc1ccc(Sc2ccc([N+](=O)[O-])cc2)cc1 | n | n | n | n | 41 | n | 35
Cc1cc(C)cc(Nc2nc3ccccc3c(=O)[nH]2)c1 | n | n | n | n | n | n | x
CN(C(=O)c1cccs1)C1(C)CCS(=O)(=O)C1 (stereo not drawn) | n | n | x | n | n | n | x
